The Ki is the equilibrium dissociation constant of an inhibitor or competing ligand from its target. High values mean a looser hold on the target, low ones a stronger hold on the target.

The target in this assay is GABA-A receptor; anion channel. The assay can be described thus: Ability to inhibit [3H]-Ro- 15-1788 binding to Gamma-aminobutyric acid A receptor alpha in vitro in rat cortical membranes. Type of assay: cell membranes. An outline of the steps: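 Cortex from male Wistar rats (150–200 g) homogenized in 30 mM Tris-HCl pH 7.4, washed, incubated 30 min at 37 °C to remove endogenous GABA, stored frozen. Nonspecific binding defined with 1 μM clonazepam. Filtration on GF/C, scintillation counting; IC50 from single-concentration inhibition formula.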
For the compound `Cc1ccc2oc(-c3cc(C(=O)O)cc([N+](=O)[O-])c3)cc(=O)c2c1`, the inhibition constant (Ki) is greater than 1700 nM.

`COc1cccc(-c2cc(=O)c3cc(C)ccc3o2)c1` had an inhibition constant (Ki) of 99 nM.

With `Cc1ccc(O)c(-c2cc(=O)c3cc(C)ccc3o2)c1`, the affinity, expressed as Ki, was 7.8 nM.

`CCCCOc1cccc(-c2cc(=O)c3cc(C)ccc3o2)c1` returned an inhibition constant (Ki) of 710 nM. Against the preceding compound, the Ki is about 91-fold higher.

In turn, `Cc1ccc2oc(-c3cc(O)cc(C(=O)O)c3)cc(=O)c2c1` yielded a Ki greater than 1600 nM.

On to `Cc1ccc2oc(-c3ccccc3N)cc(=O)c2c1`, for which the inhibition constant (Ki) was determined as 700 nM. That is a sub-micromolar value.

`Cc1ccc2oc(-c3ccc(N)cc3)cc(=O)c2c1` gave an inhibitory constant (Ki) of 2600 nM. This Ki lies about 3.7-fold higher than the previous one.

The compound `Cc1ccc2oc(-c3cccc(N)c3)cc(=O)c2c1` displayed a Ki of 1200 nM. This Ki lies about 2.2-fold lower than the previous one.

Regarding `COC(=O)c1cc(O)cc(-c2cc(=O)c3cc(C)ccc3o2)c1`, the Ki is greater than 1600 nM.

In turn, `Cc1ccc2oc(-c3ccc(C)c(C)c3)cc(=O)c2c1` returned a Ki greater than 1700 nM.

In turn, `COc1cc(CO)cc(-c2cc(=O)c3cc(C)ccc3o2)c1` had a Ki greater than 1600 nM.

Regarding `CC(C)c1ccc2oc(-c3ccccc3)cc(=O)c2c1`, affinity was put at a Ki of 720 nM.

For the compound `Cc1cc(C)cc(-c2cc(=O)c3cc(C)ccc3o2)c1`, the Ki was greater than 1500 nM.

Compound `COc1ccc(Br)cc1-c1cc(=O)c2cc(C)ccc2o1` registered an inhibition constant (Ki) greater than 1500 nM.

Turning to `COC(=O)c1cc(N)cc(-c2cc(=O)c3cc(C)ccc3o2)c1`, the Ki is greater than 1900 nM.

Compound `Cc1ccc2oc(-c3ccccc3O)cc(=O)c2c1` returned a Ki of 6.2 nM.

Compound `Cc1ccc2oc(-c3cc(C(=O)O)cc(C(=O)O)c3)cc(=O)c2c1` returned a Ki greater than 1600 nM.

Consider `COC(=O)c1cc(C(=O)OC)cc(-c2cc(=O)c3cc(C)ccc3o2)c1`, for which the Ki was greater than 1600 nM.

In turn, `Cc1cccc2c(=O)cc(-c3ccccc3)oc12` displayed a Ki greater than 1700 nM.

In turn, `CCCc1ccc2oc(-c3ccccc3)cc(=O)c2c1` showed an inhibitory constant (Ki) of 480 nM.

As to `Cc1ccc2oc(-c3cccc(C(=O)O)c3)cc(=O)c2c1`, the inhibitory constant (Ki) is greater than 1700 nM.

Compound `COC(=O)c1cccc(-c2cc(=O)c3cc(C)ccc3o2)c1` yielded a Ki of 220 nM. In other words, the sub-micromolar range.

`CCc1ccc2oc(-c3ccccc3)cc(=O)c2c1` showed a Ki of 180 nM. This Ki and that of the compound before are within 1.5-fold of each other.

Compound `Cc1ccc2oc(-c3cccc(C(=O)OC(C)C)c3)cc(=O)c2c1` yielded a Ki of 180 nM.

Regarding `CCC(CC)COC(=O)c1cccc(-c2cc(=O)c3cc(C)ccc3o2)c1`, the Ki worked out at 610 nM.

The compound `COc1ccc(C)cc1-c1cc(=O)c2cc(C)ccc2o1` gave a Ki greater than 1500 nM.

Take `Cc1ccc2oc(-c3cc(CO)cc(CO)c3)cc(=O)c2c1`: the Ki is greater than 1500 nM.

For `COc1cc(C(=O)O)cc(-c2cc(=O)c3cc(C)ccc3o2)c1`, the Ki was greater than 1600 nM.

`Cc1ccc2oc(-c3cccc(C(F)(F)F)c3)cc(=O)c2c1` came in with an inhibition constant Ki of 9.8 nM.

Regarding `COc1ccccc1-c1cc(=O)c2cc(C)ccc2o1`, the Ki was 820 nM.

Compound `Cc1ccc2oc(-c3cccc(Br)c3)cc(=O)c2c1` registered an inhibition constant (Ki) of 12 nM.

In the case of `COC(=O)c1cc(OC)cc(-c2cc(=O)c3cc(C)ccc3o2)c1`, the Ki was determined as 3000 nM.

`Cc1ccc2oc(-c3cc(Br)ccc3O)cc(=O)c2c1`: affinity was put at a Ki of 0.9 nM.

As for `Cc1ccc2oc(-c3cccc(O)c3)cc(=O)c2c1`, the inhibition constant (Ki) is 390 nM.

For the compound `CCOC(=O)c1cc(N)cc(-c2cc(=O)c3cc(C)ccc3o2)c1`, the inhibition constant Ki stood at 3600 nM.

As to `COC(=O)c1cc(CO)cc(-c2cc(=O)c3cc(C)ccc3o2)c1`, the Ki is greater than 1500 nM.

Regarding `Cc1ccc2oc(-c3cccnc3)cc(=O)c2c1`, the Ki was found to be 130 nM.

In turn, `COC(=O)c1cc(-c2cc(=O)c3cc(C)ccc3o2)cc([N+](=O)[O-])c1` gave a Ki greater than 2100 nM.

On to `CCC(CC)COc1cccc(-c2cc(=O)c3cc(C)ccc3o2)c1`, for which the Ki came to 1000 nM. That is a single-digit micromolar value.

Compound `Cc1ccc2oc(-c3ccccc3)cc(=O)c2c1` [6-METHYLFLAVONE] registered a Ki of 180 nM.
